This note sets out measurements from ChEMBL document CHEMBL1128171, “A series of N4-imidoethyl derivatives of 1-(2,3-dihydro-1,4-benzodioxin-5-yl)piperazine as 5-HT1A receptor ligands: synthesis and structure-affinity relationships” (J Med Chem, 1995).

For data set [1], the target named is T1, 5-hydroxytryptamine receptor 1A (Rattus norvegicus, UniProt P19327).
T1 sequence (P19327 whole entry): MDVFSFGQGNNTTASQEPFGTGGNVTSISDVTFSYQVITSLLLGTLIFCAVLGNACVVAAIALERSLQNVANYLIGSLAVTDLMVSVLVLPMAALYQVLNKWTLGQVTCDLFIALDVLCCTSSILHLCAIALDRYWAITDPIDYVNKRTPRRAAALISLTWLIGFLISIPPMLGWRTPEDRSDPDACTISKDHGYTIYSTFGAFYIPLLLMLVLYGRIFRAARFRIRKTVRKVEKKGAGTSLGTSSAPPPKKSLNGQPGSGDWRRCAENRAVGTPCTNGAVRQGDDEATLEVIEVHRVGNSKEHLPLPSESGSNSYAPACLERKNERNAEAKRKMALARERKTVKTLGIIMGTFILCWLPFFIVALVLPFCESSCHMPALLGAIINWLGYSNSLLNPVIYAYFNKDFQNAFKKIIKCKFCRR
Briefly: Inhibition of [3H]2-(di-N-propylamino)-8-hydroxytetralin binding to 5-HT1A receptor of rat frontal cortex homogenates. It counts as tissue-based. The method, boiled down: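 Rat frontal cortex homogenates incubated with [3H]-8-OH-DPAT at 37 °C, pH 7.7. Four to six drug concentrations, each in triplicate; three to six assays per value. IC50 for displacement of specific binding converted to Ki by Cheng–Prusoff using radioligand concentration and Kd. Reported as pKi.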

The nature of data set [2]: Ionisation constant of the compound. It counts as ADME. The method, boiled down:
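Potentiometric titration at 37 °C (±1 °C) under nitrogen, using a glass pH electrode calibrated at pH 4, 7 and 9. 30 mg substance in 40 mL 0.1 M KCl in carbonate-free water, 0.002-0.005 M. Titrant 0.05 M NaOH added in 0.05 mL steps. pKa calculated from 5-15 curve points (pre-precipitation only) and averaged.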

In data set [1], `O=C1CCCC(=O)N1CCN1CCN(c2cccc3c2OCCO3)CC1` had a Ki of 347 nM. The molecule also yielded a pKa in data set [2] of 6.4.

For `CC1(C)CC(=O)N(CCN2CCN(c3cccc4c3OCCO4)CC2)C(=O)C1`, the affinity in data set [1], expressed as Ki, was 4.68 nM. The pKa in data set [2] worked out at 6.42.

Consider `Cc1ccc2c(c1)C(=O)N(CCN1CCN(c3cccc4c3OCCO4)CC1)C2=O`, for which the affinity in data set [1] corresponds to a Ki of 4.79 nM. Moreover, the pKa in data set [2] turned out to be 6.1.

In turn, `CC1CC(=O)N(CCN2CCN(c3cccc4c3OCCO4)CC2)C1=O` (configuration not stated) gave a Ki in data set [1] of 151 nM. The pKa in data set [2] was found to be 6.16.

In data set [1], `O=C1C=CC(=O)N1CCN1CCN(c2cccc3c2OCCO3)CC1` had a Ki of 977 nM. In data set [2], this molecule had a pKa of 5.9.

`O=C1C2CCCCC2C(=O)N1CCN1CCN(c2cccc3c2OCCO3)CC1` (configuration not stated) yielded a pKa in data set [2] of 6.07.

Consider `CC1=CC(=O)N(CCN2CCN(c3cccc4c3OCCO4)CC2)C1=O`, for which the Ki in data set [1] was 63.1 nM. Also, the pKa in data set [2] came out at 6.3.

In data set [1], `O=C1CCC(=O)N1CCN1CCN(c2cccc3c2OCCO3)CC1` gave a Ki of 110 nM. The molecule further had a pKa in data set [2] of 6.16.

Consider `O=C1C2CC=CCC2C(=O)N1CCN1CCN(c2cccc3c2OCCO3)CC1` (configuration not stated), for which, in data set [1], the Ki was 10 nM. In data set [2], this molecule registered a pKa of 6.05.

`O=C1C2=C(CCCC2)C(=O)N1CCN1CCN(c2cccc3c2OCCO3)CC1` had a Ki in data set [1] of 6.46 nM. The molecule also displayed a pKa in data set [2] of 6.3.

Regarding `O=C1CC2(CCCC2)CC(=O)N1CCN1CCN(c2cccc3c2OCCO3)CC1`, the Ki in data set [1] is 0.708 nM. The pKa in data set [2] was 6.51.

Molecule `O=C1c2ccccc2C(=O)N1CCN1CCN(c2cccc3c2OCCO3)CC1` had a Ki in data set [1] of 32.4 nM.
